{"source": "ChEMBL document CHEMBL5653613", "about": "(Mol Cancer Ther, 2013)", "key": {"T47D [1]": {"system": "T47D", "experiment": "Disruption of microtubule dynamics in human T47D cells assessed as condensed irregular-shaped chromosomes at 5 umol/L incubated for 24 hrs by immunofluorescence staining based analysis", "assay_type": "functional, cell-based", "details": "dose 5.0 µmol/L", "outline": "(§1)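 T-47D cells (1 × 10^6/dish) in RPMI-1640 with 5% FBS were treated with or without 5 µmol/L for 24, 48 and 72 h. Cells were fixed in cold acetone and stained with mouse anti-α-tubulin or anti-γ-tubulin, then an FITC anti-mouse IgG secondary, plus DAPI. Fluorescence microscopy, 200× magnification.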"}, "T47D [2]": {"system": "T47D", "experiment": "Disruption of microtubule dynamics in human T47D cells assessed as formation of multipolar spindles at 5 umol/L incubated upto 72 hrs by immunofluorescence staining based analysis", "assay_type": "functional, cell-based", "details": "dose 5.0 µmol/L", "outline": "as §1"}, "ZR-75-1 [3]": {"system": "ZR-75-1", "experiment": "Induction of polyploidy in human ZR-75-1 cells assessed as cells with 2N chromosome contents at 5 uM incubated for 48 hrs by PI staining based flow cytometry (reference value: 48)", "assay_type": "functional"}, "[4]": {"experiment": "Effect on methotrexate resistance in human ZR-75-1 cells with compound-induced polyploidy assessed as change in methotrexate-induced cytotoxicity by measuring increase in methotrexate IC50 at 5 umol/L preincubated for 72 hrs followed by compound washout and subsequent methotrexate treatment for 72 hrs by MTS assay", "assay_type": "functional, cell-based", "outline": "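Cells were first given the inducing compound for 72 h in 100-mm dishes. Polyploid cells were collected, washed and replated at 5,000 cells/well, with untreated cells at the same density as control. Methotrexate was added over a concentration range for 72 h, in triplicate. Viability was read by MTS assay and the IC50 calculated; 1 of 3 experiments shown.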"}, "ZR-75-1 [5]": {"system": "ZR-75-1", "experiment": "Induction of apoptosis in human ZR-75-1 cells assessed as viable cells at 5 umol/L incubated for 3 days by Annexin V/PI staining based flow cytometry (reference value: 95 %)", "assay_type": "functional", "details": "ZR-75-1, 72 h, dose 5 µmol/L, time 3 day, read-out: Activity"}, "MCF7": {"system": "MCF7", "experiment": "Induction of polyploidy in human MCF7 cells assessed as cells with 8N chromosome contents at 5 uM incubated for 48 hrs by PI staining based flow cytometry (reference value: 0)", "assay_type": "functional"}, "ZR-75-1 [6]": {"system": "ZR-75-1", "experiment": "Induction of polyploidy in human ZR-75-1 cells assessed as cells with 4N chromosome contents at 5 uM incubated for 72 hrs by PI staining based flow cytometry (reference value: 35)", "assay_type": "functional"}}, "note": "Activity calls are given as the source filed them. No cut-off for these calls is given here."}
{"smiles": "CCOc1ccn(-c2ccc(F)cc2)c(=O)c1C(=O)Nc1ccc(Oc2ccnc(N)c2Cl)c(F)c1", "note": "[BMS-777607]", "values": [{"measurement": "Activity", "setting": "T47D [1]", "result": "Active"}, {"measurement": "Activity", "setting": "T47D [2]", "result": "Active"}, {"measurement": "Activity", "setting": "ZR-75-1 [3]", "result": 4.5}, {"measurement": "IC50", "setting": "[4]", "result": 430, "unit": "nM"}, {"measurement": "viability at 5 µM", "setting": "ZR-75-1 [5]", "result": 88.5, "unit": "%"}, {"measurement": "Activity", "setting": "MCF7", "result": 25.5}, {"measurement": "Activity", "setting": "ZR-75-1 [6]", "result": 12}]}
